The record followed here is ChEMBL document CHEMBL3297691, “Development and bioorthogonal activation of palladium-labile prodrugs of gemcitabine” (J Med Chem, 2014).

Broadly, the EC50 is the concentration giving half of the maximal effect. Low values mean greater potency, high ones weaker potency.

Series [1] can be described thus: Cytotoxicity against human BxPC3 cells after 5 days by PrestoBlue assay. The note with it: BXPC-3, 96 h, in the assay text read “4 days” for “5 days”. In kind it is functional, cell-based.
The nature of series [2]: Cytotoxicity against human MIAPaCa2 cells after 4 days by PrestoBlue assay. Particulars: MIA PaCa-2, 96 h.
Series [3] is filed under the species Danio rerio. Briefly: Prodrug conversion in zebrafish yolk assessed as formation of rhodamine 110 at 5 uM after 24 hrs by fluorescence microscopic analysis in presence of palladium-resins. Particulars: in vivo.
Series [4] can be described thus: Cytotoxicity against human MIAPaCa2 cells after 5 days by PrestoBlue assay. The series is classed as functional, cell-based. The note with it: MIA PaCa-2, 96 h, in the assay text read “4 days” for “5 days”.
Series [5] is described as follows: Prodrug conversion in phosphate buffered saline assessed as compound retention time at 100 uM after 6 to 24 hrs by HPLC analysis in presence of palladium-resins. The series is classed as physicochemical. The note with it: buffer. The method in brief:
(§1)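 Prodrug at 100 μM in PBS (300 mOsm/kg, pH 7.4) was shaken at 1400 rpm and 37 °C with Pd0-resins (1 mg/mL, 4.4% w/w Pd; [Pd0] 400 μM). Samples were taken at 0, 6 and 24 h for reverse-phase HPLC with UV at 280 nm: water/acetonitrile with 0.1% formic acid, 95:5 to 5:95 over 3 min.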

Series [6] can be described thus: Prodrug conversion in phosphate buffered saline assessed as formation of gemcitabine at 100 uM after 24 hrs by HPLC analysis in presence of palladium-resins. In kind it is physicochemical. The note with it: buffer. In a few lines:
as §1

The nature of series [7]: Prodrug conversion in phosphate buffered saline assessed as half life of formation of gemcitabine at 100 uM by HPLC analysis in presence of palladium-resins. The note with it: buffer. The series is classed as physicochemical.
Series [8] relates to BXPC-3. Briefly: Cytotoxicity against human BxPC3 cells at 100 nM after 5 days by PrestoBlue assay in presence of palladium-resins. The series is classed as functional, cell-based. In a few lines:
(§2)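 BxPC-3 (RPMI; 2,500 cells/well) or Mia PaCa-2 (DMEM; 1,000 cells/well) in 10% FBS and 2 mM L-glutamine were grown 48 h, then given fresh medium with compound (3, 10, 30, 100, 300 nM), with or without Pd0-resins (0.67 mg/mL), in 0.1% DMSO. After 5 days at 37 °C and 5% CO2, PrestoBlue (10% v/v) was added for 60 min; fluorescence ex 540/em 590 nm, normalized to DMSO wells; n = 3.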

For series [9], the system named is BXPC-3. Briefly: Cytotoxicity against human BxPC3 cells at 10 to 100 nM after 5 days by PrestoBlue assay in presence of palladium-resins. The series is classed as functional, cell-based. In a few lines: as §2
In series [10] the test system is MIA PaCa-2. Briefly: Cytotoxicity against human MIAPaCa2 cells at 30 to 300 nM after 5 days by PrestoBlue assay in presence of palladium-resins. In kind it is functional, cell-based. In a few lines:
as §2

Series [11] can be described thus: Cytotoxicity against human BxPC3 cells at 10 to 100 nM after 5 days by PrestoBlue assay. The note with it: bxpc-3, 120 h, 0.1 µM. In kind it is cell-based. In a few lines: as §2
The nature of series [12]: Cytotoxicity against human MIAPaCa2 cells at 30 to 300 nM after 5 days by PrestoBlue assay. In kind it is cell-based. The note with it: mia paca-2, 120 h, 0.3 µM. The method in brief: as §2
Series [13] has as its system BXPC-3. Briefly: Cytotoxicity against human BxPC3 cells at 30 nM up to 120 hrs by IncuCyte ZOOM analysis. The series is classed as functional, cell-based. The method in brief: (§3)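 BxPC-3 cells in RPMI with 10% FBS and 2 mM L-glutamine were treated once at 30 nM. Wells were imaged every 3 h for 5 d (120 h) by IncuCyte ZOOM inside the incubator (37 °C, 5% CO2). Confluence came from image analysis; n = 3, ± SD.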

Series [14] is described as follows: Toxicity in human BxPC3 cells assessed as cell growth at 30 nM up to 120 hrs by IncuCyte ZOOM analysis. The note with it: bxpc-3, 120 h, 0.03 µM. In kind it is cell-based. The method in brief: as §3
A short description of series [15]: Toxicity in human MIAPaCa2 cells assessed as induction of DNA damage by measuring phosphorylated gamma-H2AX level at 300 nM after 24 hrs by immunofluorescence analysis. In kind it is cell-based. The note with it: mia paca-2, 24 h, 0.3 µM. The method in brief:
(§4)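 Mia PaCa-2 cells (2,000/well, DMEM) were grown 48 h, then treated 24 h at 300 nM in 0.1% DMSO, with or without Pd0-resins (0.67 mg/mL). The prodrug–resin mix was preincubated 24 h at 37 °C before addition. Cells were fixed in 4% paraformaldehyde and permeabilized with 0.1% Triton X-100. Staining used rabbit anti-phospho-H2AX Ser139 (1:400, 1 h, RT), then Alexa 488 secondary, Hoechst and phalloidin. Imaged by confocal microscopy.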

The nature of series [16]: Toxicity in human MIAPaCa2 cells assessed as induction of DNA damage by measuring phosphorylated gamma-H2AX level at 300 nM after 24 hrs by immunofluorescence analysis in presence of palladium-resins. Particulars: mia paca-2, 24 h, 0.3 µM. The series is classed as cell-based. The method in brief:
as §4

A short description of series [17]: Prodrug conversion in phosphate buffered saline assessed as gemcitabine retention time at 100 uM after 6 to 24 hrs by HPLC analysis in presence of palladium-resins. The series is classed as physicochemical. Particulars: buffer. In a few lines:
as §1

Series [18] can be described thus: Cytotoxicity against human BxPC3 cells after 4 days by PrestoBlue assay. The note with it: BXPC-3, 96 h.

Active and inactive are the calls of the source. No cut-off for these calls is given here. Bounds are passed on as bounds.

As for `C#CCOC(=O)OC[C@H]1O[C@H](n2ccc(N)nc2=O)C(F)(F)[C@@H]1O`, the EC50 in [1] stood at 0.013 µM; in series [2], 0.045 µM.
On to `O=C(Nc1ccc2c(c1)Oc1cc(NC(=O)OCc3ccccc3)ccc1C21OC(=O)c2ccccc21)OCc1ccccc1`, for which, in series [3], the Drug metabolism result is on record as “metabolite_notdetected”.
Regarding `C#CCOC(=O)Nc1ccn([C@H]2O[C@H](CO)[C@@H](O)C2(F)F)c(=O)n1`, the EC50 in [1] is 0.237 µM; in [4] it was 1.4 µM. Also, the Retention_time in series [5] is reported as 2.45 min. For the same molecule, in series [6], the Drug metabolism result is listed as “Active”. Moreover, in [7], the t1/2 was < 6 h. Further, the outcome in series [8], in [9], in [10] and in series [13] was Active. Further, the Activity entry is “Non-toxic” in [11]; “Non-toxic” in [12]; 100% in [14]; “Non-toxic” in [15]; “Toxic” in series [16].
Turning to `Nc1ccn([C@@H]2O[C@H](CO)[C@@H](O)C2(F)F)c(=O)n1` [GEMCITABINE], the concentration for a half-maximal effect (EC50) turned out to be 0.01 µM in series [1] and 2 µM in series [4]. Also, the Retention_time in series [17] was 0.93 min.
In the case of `C#CCOC(=O)Nc1ccc2c(c1)Oc1cc(NC(=O)OCC#C)ccc1C21OC(=O)c2ccccc21`, the Drug metabolism entry in series [3] is recorded as “metabolite_detected”.
As for `Nc1ccn([C@H]2O[C@H](COC(=O)OCc3ccccc3)[C@@H](O)C2(F)F)c(=O)n1`, the EC50 amounted to 0.012 µM in series [1] and 0.029 µM in [4].
On to `O=C(Nc1ccn([C@H]2O[C@H](CO)[C@@H](O)C2(F)F)c(=O)n1)OCc1ccccc1`, for which the EC50 is 0.094 µM in series [4] and 0.253 µM in [18]. Also, the Retention_time in [5] stood at 2.96 min. Further, in series [8], the result was inactive.
With `C=CCOC(=O)Nc1ccn(C2O[C@H](CO)[C@@H](O)C2(F)F)c(=O)n1` (single isomer, unassigned), the EC50 is 0.9 µM in series [4] and 0.335 µM in series [18]. Besides, the Retention_time in series [5] came out at 2.56 min. The Drug metabolism entry in series [6] was “Active”. For the same molecule, the result in series [8], in series [9], in [10] and in series [13] was Active. For the same molecule, the Activity entry in [11] is recorded as “Non-toxic”; in series [12], “Non-toxic”; in series [14], 100%.
`C=CCOC(=O)OC[C@H]1O[C@H](n2ccc(N)nc2=O)C(F)(F)[C@@H]1O`: the EC50 in series [1] stood at 0.022 µM; in [4], 0.027 µM.
